According to ChEMBL document CHEMBL1949609, “Synthesis and biological evaluation of novel sinomenine derivatives as anti-inflammatory agents” (Eur J Med Chem, 2012):

Tests used:
RAW264.7 [1] = assay: Antiinflammatory activity in mouse RAW264.7 cells assessed as inhibition of LPS-induced nitric oxide production after 24 hrs by Griess method; type: functional, cell-based; conditions: RAW264.7, 24 h
Procedure, shortened: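 Cells were treated with compound (0.5–100 µM; 0.1% DMSO final) and LPS 500 ng/mL together for 24 h. Nitrite in the medium was read with Griess reagent (10 min, room temperature, dark) at OD540. IC50 comes from three separate experiments, each in triplicate.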

RAW264.7 [2] = assay: Cytotoxicity against mouse RAW264.7 cells after 24 hrs by MTT assay; type: cell-based; conditions: RAW264.7, 24 h
Procedure, shortened: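 Growth of non-LPS RAW264.7 cells was measured by MTT after 24 h with compound: MTT for 4 h, formazan dissolved in DMSO, OD570. Untreated cells were set as 100% viability. IC50 is the concentration giving 50% growth inhibition.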

SMILES | IC50 (RAW264.7 [1]) | IC50 (RAW264.7 [2])
CCCCOc1c(OC)ccc2c1[C@@]13CCN(C)[C@@H](C2)[C@H]1C=C(OC)C(=O)C3 | 59.6 µM | 68.1 µM
CCOc1c(OC)ccc2c1[C@@]13CCN(C)[C@@H](C2)[C@H]1C=C(OC)C(=O)C3 | > 100 µM | > 100 µM
COC1=C[C@@H]2[C@@H]3Cc4ccc(OC)c(OC(=O)CCCC(=O)Oc5c(OC)ccc6c5[C@@]57CCN(C)[C@@H](C6)[C@H]5C=C(OC)C(=O)C7)c4[C@]2(CCN3C)CC1=O | > 100 µM | > 100 µM
COC1=C[C@@H]2[C@@H]3Cc4ccc(OC)c(OCCOCCOCCOCCOc5c(OC)ccc6c5[C@@]57CCN(C)[C@@H](C6)[C@H]5C=C(OC)C(=O)C7)c4[C@]2(CCN3C)CC1=O | > 100 µM | > 100 µM
CCCCCCOc1c(OC)ccc2c1[C@@]13CCN(C)[C@@H](C2)[C@H]1C=C(OC)C(=O)C3 | – | 29.1 µM
CCCCCOc1c(OC)ccc2c1[C@@]13CCN(C)[C@@H](C2)[C@H]1C=C(OC)C(=O)C3 | 38.8 µM | 53.4 µM
COC1=C[C@@H]2[C@@H]3Cc4ccc(OC)c(OCCOc5c(OC)ccc6c5[C@@]57CCN(C)[C@@H](C6)[C@H]5C=C(OC)C(=O)C7)c4[C@]2(CCN3C)CC1=O | > 100 µM | > 100 µM
CCCCCCC(=O)Oc1c(OC)ccc2c1[C@@]13CCN(C)[C@@H](C2)[C@H]1C=C(OC)C(=O)C3 | – | 38.6 µM
COC1=C[C@@H]2[C@@H]3Cc4ccc(OC)c(OCCOCCOCCOc5c(OC)ccc6c5[C@@]57CCN(C)[C@@H](C6)[C@H]5C=C(OC)C(=O)C7)c4[C@]2(CCN3C)CC1=O | > 100 µM | > 100 µM
CCCCCCCCCCOc1c(OC)ccc2c1[C@@]13CCN(C)[C@@H](C2)[C@H]1C=C(OC)C(=O)C3 | – | 1.9 µM
COC1=C[C@@H]2[C@@H]3Cc4ccc(OC)c(OCCCCCCCCCCOc5c(OC)ccc6c5[C@@]57CCN(C)[C@@H](C6)[C@H]5C=C(OC)C(=O)C7)c4[C@]2(CCN3C)CC1=O | – | 2.8 µM
COC1=C[C@@H]2[C@@H]3Cc4ccc(OC)c(OCc5cccc(COc6c(OC)ccc7c6[C@@]68CCN(C)[C@@H](C7)[C@H]6C=C(OC)C(=O)C8)c5)c4[C@]2(CCN3C)CC1=O | – | 14.2 µM
COC1=C[C@@H]2[C@@H]3Cc4ccc(OC)c(OCCCCCCOc5c(OC)ccc6c5[C@@]57CCN(C)[C@@H](C6)[C@H]5C=C(OC)C(=O)C7)c4[C@]2(CCN3C)CC1=O | – | 9.5 µM
N=C(N)NN [PIMAGEDINE] | 22.6 µM | –
COC1=C[C@@H]2[C@@H]3Cc4ccc(OC)c(OCCCCCCCOc5c(OC)ccc6c5[C@@]57CCN(C)[C@@H](C6)[C@H]5C=C(OC)C(=O)C7)c4[C@]2(CCN3C)CC1=O | – | 2.6 µM
COC1=C[C@@H]2[C@@H]3Cc4ccc(OC)c(OC(=O)CCCCCCC(=O)Oc5c(OC)ccc6c5[C@@]57CCN(C)[C@@H](C6)[C@H]5C=C(OC)C(=O)C7)c4[C@]2(CCN3C)CC1=O | – | 17.3 µM
COC1=C[C@@H]2[C@@H]3Cc4ccc(OC)c(OCc5ccc(COc6c(OC)ccc7c6[C@@]68CCN(C)[C@@H](C7)[C@H]6C=C(OC)C(=O)C8)cc5)c4[C@]2(CCN3C)CC1=O | – | 12.5 µM
COC1=C[C@@H]2[C@@H]3Cc4ccc(OC)c(OC(=O)CCCCCC(=O)Oc5c(OC)ccc6c5[C@@]57CCN(C)[C@@H](C6)[C@H]5C=C(OC)C(=O)C7)c4[C@]2(CCN3C)CC1=O | – | 52.7 µM
COC1=C[C@@H]2[C@@H]3Cc4ccc(OC)c(OCCOCCOc5c(OC)ccc6c5[C@@]57CCN(C)[C@@H](C6)[C@H]5C=C(OC)C(=O)C7)c4[C@]2(CCN3C)CC1=O | – | 59.7 µM
CCCCCC(=O)Oc1c(OC)ccc2c1[C@@]13CCN(C)[C@@H](C2)[C@H]1C=C(OC)C(=O)C3 | – | 78.1 µM
CCCCCCCCCOc1c(OC)ccc2c1[C@@]13CCN(C)[C@@H](C2)[C@H]1C=C(OC)C(=O)C3 | – | 14.5 µM
